Format in all cases: functional, cell-based
Test [1] relates to LNCaP. As to the kind of experiment: Antitumor activity against human LNCAP cells. Put shortly:
(§1)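 SRB growth assay. Stock cultures grown in T-25 flasks in RPMI-1640 with […], 0.25% sodium bicarbonate, 10% FBS and 100 µg/mL kanamycin. Freshly trypsinized cells seeded at 1500-7500 per well, compounds added from DMSO-diluted stock, 3 days culture. Attached cells fixed with cold 50% TCA, stained with 0.4% SRB, bound dye solubilized, absorbance read at 562 nm. EC50 = concentration reducing growth 50%, mean of at least three independent determinations.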

Test [2] concerns KB. The test can be described thus: Antitumor activity against human KB cells. In outline:
as §1

Test [3] can be described thus: Antitumor activity against human KB-VIN cells. The note with it: KBVIN. Put shortly: as §1
For test [4], the system named is A-431. As to the kind of experiment: Antitumor activity against human A431 cells. Put shortly:
as §1

In test [5] the test system is A549. The test can be described thus: Antitumor activity against human A549 cells. In outline:
as §1

Test [6] has as its system HCT-8. As to the kind of experiment: Antitumor activity against human HCT8 cells. In outline: as §1
The test system of test [7] is PC-3. As to the kind of experiment: Antitumor activity against human PC3 cells. Put shortly: as §1
The subject of test [8] is ZR-75-1. The test can be described thus: Antitumor activity against human ZR751 cells. In outline:
as §1

In test [9] the test system is 1A9. As to the kind of experiment: Antitumor activity against human 1A9 cells. Put shortly:
as §1

For test [10], the system named is DU-145. As to the kind of experiment: Antitumor activity against human DU145 cells. Put shortly:
as §1

Test [11] deals with HCT-116. As to the kind of experiment: Antitumor activity against human HCT116 cells. Put shortly:
as §1

Converted amounts (≈) assume the structure as drawn.

As a reminder, the EC50 is the concentration at which the effect is half-maximal. Turning to `C[C@]12C(=O)C=CCC1=CC[C@@H]1[C@@H]2CC[C@]2(O)C(=O)O[C@@]3(C)[C@H]4C[C@]5(C)[C@@H](CO[C@@]16O[C@@]32[C@H]5C6=O)C(=O)O4` [PHYSALIN B], the EC50 in test [1] came to 5.3 µg/mL (≈ 10.4 µM); in test [2], 3 µg/mL (≈ 5.88 µM); in test [3] it was 1.3 µg/mL (≈ 2.55 µM); in [4] it was 1.8 µg/mL (≈ 3.53 µM); in test [5], 5.9 µg/mL (≈ 11.6 µM); in [6], 1.5 µg/mL (≈ 2.94 µM). The EC50 in test [7] came out at 0.9 µg/mL (≈ 1.76 µM); in [8], 2.6 µg/mL (≈ 5.09 µM).

`C[C@@]12C[C@H]3OC(=O)[C@@H]1CO[C@@]14O[C@]5([C@H]2C1=O)[C@@](O)(CC[C@H]1[C@H]4C[C@@H](O)[C@@]2(O)CC=CC(=O)[C@]12C)C(=O)O[C@@]35C` [PHYSALIN D]: the EC50 turned out to be 1.3 µg/mL (≈ 2.39 µM) in test [1]; 1.2 µg/mL (≈ 2.2 µM) in test [2]; 7 µg/mL (≈ 12.9 µM) in [3]; 1.4 µg/mL (≈ 2.57 µM) in [4]; 1.6 µg/mL (≈ 2.94 µM) in test [5]; 1.2 µg/mL (≈ 2.2 µM) in test [6]. Moreover, the values for the EC50 in test [7] and in test [8] were 1.6 µg/mL (≈ 2.94 µM) and 0.4 µg/mL (≈ 0.735 µM), respectively.

For `C[C@@]12C[C@H]3OC(=O)[C@@H]1CO[C@]14O[C@]5([C@H]2C1=O)[C@@](O)(CC[C@H]1[C@H]4C[C@H]2O[C@]24CC=CC(=O)[C@]14C)C(=O)O[C@@]35C` [PHYSALIN F], the EC50 in [1] is 1 µg/mL (≈ 1.9 µM); in test [2] it was 0.9 µg/mL (≈ 1.71 µM); in test [3] it was 1.9 µg/mL (≈ 3.61 µM); in test [4] it was 1.1 µg/mL (≈ 2.09 µM); in test [5], 1.3 µg/mL (≈ 2.47 µM); in [6], 1 µg/mL (≈ 1.9 µM). Also, the EC50 in test [7] turned out to be 1.1 µg/mL (≈ 2.09 µM); in [8], 0.3 µg/mL (≈ 0.57 µM).

Take `C[C@@]12C[C@H]3OC(=O)[C@@H]1CO[C@@]14O[C@]5(C2C1=O)[C@@](O)(CC[C@H]1[C@H]4C[C@@H]2O[C@@]24CC=CC(=O)[C@]14C)C(=O)O[C@@]35C` [PHYSALIN J]: the EC50 in [4] is 17 µg/mL (≈ 32.3 µM).

With `CO[C@@H]1CC(=O)[C@]2(C)[C@H]3CC[C@@]4(O)C(=O)O[C@@]5(C)[C@H]6C[C@@]7(C)C8C(=O)[C@@](OC[C@H]7C(=O)O6)(O[C@]845)[C@@H]3C[C@H]3O[C@]32C1` [PHYSALIN U], the EC50 in test [1] is 15.9 µg/mL (≈ 28.5 µM); in test [2] it was 11.9 µg/mL (≈ 21.3 µM); in test [3] it was 20 µg/mL (≈ 35.8 µM); in test [4] it was 13.4 µg/mL (≈ 24 µM); in [5] it was 16.3 µg/mL (≈ 29.2 µM); in test [6] it was 11.1 µg/mL (≈ 19.9 µM). For the same molecule, the EC50 in [7] was 18.1 µg/mL (≈ 32.4 µM); in [8], 8.2 µg/mL (≈ 14.7 µM).

`CO[C@@H]1CC(=O)[C@@]2(C)[C@@H](CC[C@@H]3[C@@H]2CC[C@@]2(O)C(=O)O[C@@]4(C)[C@H]5C[C@@]6(C)C7C(=O)[C@@]3(OC[C@H]6C(=O)O5)O[C@]724)C1` [PHYSALIN W] showed an EC50 in test [9] of 9.2 µg/mL (≈ 16.9 µM).

Consider `CC1=C(C)C(=O)OC([C@](C)(O)[C@]2(O)C[C@H](O)[C@@]3(O)[C@@H]4C[C@H]5O[C@]56[C@@H](O)C=CC(=O)[C@]6(C)[C@H]4CC[C@@]32C)C1` (stereo partly specified) [WITHANGULATIN B], for which the EC50 in test [10] came to 1.3 µg/mL (≈ 2.51 µM); in [9], 0.2 µg/mL (≈ 0.386 µM); in test [11], 0.4 µg/mL (≈ 0.771 µM); in [1] it was 0.2 µg/mL (≈ 0.386 µM).

As for `CO[C@H]1C[C@@](O)([C@@](C)(O)C2CC(C)=C(C)C(=O)O2)[C@@]2(C)CC[C@H]3[C@@H](C[C@H]4O[C@]45[C@@H](O)CCC(=O)[C@]35C)[C@]12O` (stereo partly specified) [WITHANGULATIN C], the EC50 in test [9] stood at 6.5 µg/mL (≈ 12.2 µM); in test [11], 11.4 µg/mL (≈ 21.3 µM); in test [1], 13.9 µg/mL (≈ 26 µM).

For the molecule `CC1=C(C)C(=O)OC([C@](C)(O)[C@]2(O)[C@@H](O)C[C@@]3(O)[C@@H]4C[C@@H](O)[C@@]5(O)[C@@H](O)C=CC(=O)[C@]5(C)[C@H]4CC[C@]23C)C1` (stereo partly specified) [WITHANGULATIN G], the EC50 in test [9] turned out to be 18.8 µg/mL (≈ 35 µM); in test [1], 13.4 µg/mL (≈ 25 µM).

Take `CO[C@H]1CC(=O)[C@]2(C)[C@H]3CC[C@]4(C)[C@](O)([C@@](C)(O)C5CC(C)=C(C)C(=O)O5)[C@@H](O)C[C@@]4(O)[C@@H]3C[C@H]3O[C@]32C1` (stereo partly specified) [WITHANGULATIN H]: the figures for the EC50 in [9], in test [11] and in test [1] were 3.7 µg/mL (≈ 6.92 µM), 9.2 µg/mL (≈ 17.2 µM) and 9.6 µg/mL (≈ 18 µM), respectively.

The values above are taken from ChEMBL document CHEMBL1145449, “Isolation, structures, and structure - cytotoxic activity relationships of withanolides and physalins from Physalis angulata” (J Nat Prod, 2007).
